Twelve molecules from ChEMBL document CHEMBL4400529, “Structure-based drug design, synthesis, In vitro, and In vivo biological evaluation of indole-based biomimetic analogs targeting estrogen receptor-α inhibition” (Eur J Med Chem, 2019) can be followed below.

The subject of one series is T47D. In words: Antiproliferative activity against human T47D cells after 24 hrs by MTT assay. Format: functional, cell-based. In a few lines:
(§1)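 Cells from ATCC, subcultured by an earlier reported method, then exposed to 5-fold serial dilutions in triplicate for 24 h. Cells were washed with PBS, given MTT for 2 h, then dissolved in DMSO. Absorbance read at 570 nm.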
(In general: Tetrazolium dyes change colour on reduction, which living cells bring about.)

The subject of the next series is MCF7. In words: Antiproliferative activity against human MCF7 cells after 24 hrs by MTT assay. Format: functional, cell-based. The conditions noted are these: MCF7, 24 h. In a few lines:
as §1

Another series concerns the target T1, Estrogen receptor (Homo sapiens, UniProt P03372).
T1 sequence (P03372 whole entry): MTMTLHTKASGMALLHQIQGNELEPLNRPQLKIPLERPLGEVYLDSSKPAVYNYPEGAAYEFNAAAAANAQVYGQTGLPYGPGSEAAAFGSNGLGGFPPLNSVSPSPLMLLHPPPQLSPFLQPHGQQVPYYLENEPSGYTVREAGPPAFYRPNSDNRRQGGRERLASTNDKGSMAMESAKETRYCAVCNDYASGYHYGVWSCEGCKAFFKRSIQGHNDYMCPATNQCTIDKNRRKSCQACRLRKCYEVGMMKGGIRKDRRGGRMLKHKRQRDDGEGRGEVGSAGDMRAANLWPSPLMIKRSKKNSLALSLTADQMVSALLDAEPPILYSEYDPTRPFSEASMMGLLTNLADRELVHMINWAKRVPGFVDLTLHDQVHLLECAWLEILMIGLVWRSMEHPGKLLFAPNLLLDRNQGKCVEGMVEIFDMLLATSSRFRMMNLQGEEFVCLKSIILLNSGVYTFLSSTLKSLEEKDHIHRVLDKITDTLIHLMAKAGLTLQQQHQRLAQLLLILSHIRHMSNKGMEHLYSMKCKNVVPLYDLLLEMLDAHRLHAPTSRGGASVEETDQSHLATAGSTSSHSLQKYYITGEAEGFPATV
The experiment in a line: Inhibition of estrogen receptor-alpha (unknown origin) by ELISA. In general terms: In an ELISA, binding on a coated surface is turned into a signal by an enzyme label.

The subject of series [1] is Ehrlich. In words: Antitumor activity against mouse EAC cells implanted in Swiss albino mouse assessed as reduction in tumor volume at 10 mg/mouse, ip starting 5 days after inoculation dosed once weekly and measured on 15 days of treatment relative to fulvestrant. In kind it is functional, organism-based. Put shortly: (§2)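 Female Swiss albino mice received EAC cells from donor ascitic fluid (~12.5 × 10^6/mL in sterile saline, 0.2 mL) i.m. into the left thigh. Treatment began at a palpable mass of ~100 mm3, given i.p. once weekly in 10% Tween 80 against vehicle and fulvestrant 5 mg/mouse controls. Caliper tumor volume = L × H² × 0.52. Mean ± SD, n=10, one-way ANOVA with Tukey-Kramer.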

Series [2] deals with Mus musculus. In words: Decrease in ER-alpha protein expression in tumors of Swiss albino mouse mouse implanted with mouse EAC cells at 10 mg/mouse, ip dosed once weekly starting 5 days after inoculation by immunohistochemical analysis relative to fulvestrant. Format: functional. More on the design: scale not given: the % may be the effect or the level left. In a few lines:
(§3)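 Tumors from the EAC mouse model after 15 days of treatment were stained by avidin-biotin immunoperoxidase using an anti-ER-α monoclonal antibody (1:100 in PBS), detected with DAB and counterstained with Mayer's hematoxylin. A section without primary antibody served as negative control. Percentage of positive cells estimated in 10 random fields per section per animal. Mean ± SD, n=10.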

The subject of series [3] is Ehrlich. The experiment in a line: Antitumor activity against mouse EAC cells implanted in Swiss albino mouse assessed as induction of necrosis at 5 mg/mouse, ip dosed once weekly starting 5 days after inoculation by hematoxylin and eosin staining-based assay. In kind it is functional, organism-based. Put shortly: (§4)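 EAC solid tumors in female Swiss albino mice, with weekly i.p. treatment in 10% Tween 80 against vehicle and fulvestrant controls. Tumors were collected on day 15, formalin-fixed, paraffin-embedded and stained with H&E. Necrotic index scored in 10 random fields per section per animal. n=10, one-way ANOVA with Tukey-Kramer.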

Series [4] concerns Ehrlich. In words: Antitumor activity against mouse EAC cells implanted in Swiss albino mouse assessed as focal necrotic areas in deeper parts of tumor mass at 10 mg/mouse, ip dosed once weekly starting 5 days after inoculation by hematoxylin and eosin staining-based assay. In kind it is functional, organism-based. In a few lines: as §4
Series [5] in a line: Acute toxicity in Swiss albino mouse assessed induction of toxic signs at 10 mg/mouse, ip dosed once weekly. Format: organism-based. The settings on record: in vivo. Put shortly: (§5)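 Normal female-strain-unspecified mice got a single i.p. dose of 10 mg/mouse. They were watched for 7 days for short-term acute toxic signs, behavioural changes and mortality.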
A short description of series [6]: Acute toxicity in Swiss albino mouse implanted with mouse EAC cells assessed effect on body weight at 5 to 10 mg/mouse, ip dosed once weekly starting 5 days after inoculation and measured up to 20 days after inoculation. In kind it is organism-based. The conditions noted are these: in vivo. In a few lines: (§6)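 Female Swiss albino mice were given EAC cells from donor ascitic fluid, diluted in sterile saline to ~12.5 × 10^6/mL, 0.2 mL i.m. into the left thigh. Once-weekly i.p. dosing in 10% Tween 80 began at a palpable ~100 mm3 mass; controls got vehicle. Tumour volume (caliper, L × H² × 0.52) and body weight were taken over 15 days; n=10, mean ± SD, ANOVA/Tukey-Kramer.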

In series [7] the test system is Mus musculus. The experiment in a line: Decrease in ER-alpha protein expression in tumors of Swiss albino mouse mouse implanted with mouse EAC cells at 10 mg/mouse, ip dosed once weekly starting 5 days after inoculation by immunohistochemical analysis relative to control. Format: functional. More on the design: scale not given: the % may be the effect or the level left. In a few lines: as §3

Series [8] can be described thus: Acute toxicity in Swiss albino mouse assessed induction of behavioural changes at 10 mg/mouse, ip dosed once weekly. Format: organism-based. The settings on record: in vivo. In a few lines:
as §5

Series [9] deals with Mus musculus. In words: Decrease in ER-alpha protein expression in tumors of Swiss albino mouse mouse implanted with mouse EAC cells at 5 mg/mouse, ip dosed once weekly starting 5 days after inoculation by immunohistochemical analysis relative to control. In kind it is functional. Also on record: scale not given: the % may be the effect or the level left. Put shortly: as §3

For series [10], the system named is Ehrlich. The experiment in a line: Antitumor activity against mouse EAC cells implanted in Swiss albino mouse assessed as reduction in tumor size at 5 to 10 mg/mouse, ip dosed once weekly starting 5 days after inoculation and measured 9 and 12 days of treatment relative to fulvestrant. In kind it is functional, organism-based. Put shortly: as §2
The nature of series [11]: Acute toxicity in Swiss albino mouse assessed induction of mortality at 10 mg/mouse, ip dosed once weekly. In kind it is organism-based. The conditions noted are these: in vivo. In a few lines:
as §5

Series [12] relates to Mus musculus. In words: Decrease in ER-alpha protein expression in tumors of Swiss albino mouse mouse implanted with mouse EAC cells at 5 mg/mouse, ip dosed once weekly starting 5 days after inoculation by immunohistochemical analysis relative to fulvestrant. More on the design: scale not given: the % may be the effect or the level left. Format: functional. In a few lines: as §3

Series [13] deals with Ehrlich. In words: Antitumor activity against mouse EAC cells implanted in Swiss albino mouse assessed as viable cell area in deeper parts of tumor mass at 10 mg/mouse, ip dosed once weekly starting 5 days after inoculation by hematoxylin and eosin staining-based assay. Format: functional, organism-based. Put shortly:
as §4

The test system of series [14] is Ehrlich. In words: Antitumor activity against mouse EAC cells implanted in Swiss albino mouse assessed as reduction in tumor volume at 5 mg/mouse, ip dosed once weekly starting 5 days after inoculation and measured on 15 days of treatment relative to fulvestrant. In kind it is functional, organism-based. In a few lines: as §2
For series [15], the system named is Ehrlich. The experiment in a line: Antitumor activity against mouse EAC cells implanted in Swiss albino mouse assessed as increase in necrotic areas in outer zone of tumor mass at 10 mg/mouse, ip dosed once weekly starting 5 days after inoculation by hematoxylin and eosin staining-based assay. In kind it is functional, organism-based. In a few lines:
as §4

In series [16] the test system is Ehrlich. The experiment in a line: Antitumor activity against mouse EAC cells implanted in Swiss albino mouse assessed as reduction in viable tumor cell area in outer zone of tumor mass at 10 mg/mouse, ip dosed once weekly starting 5 days after inoculation by hematoxylin and eosin staining-based assay. In kind it is functional, organism-based. Put shortly:
as §4

Series [17] has as its system Ehrlich. The experiment in a line: Antitumor activity against mouse EAC cells implanted in Swiss albino mouse assessed as induction of tumor degeneration in outer zone of tumor mass at 10 mg/mouse, ip dosed once weekly starting 5 days after inoculation by hematoxylin and eosin staining-based assay. In kind it is functional, organism-based. Put shortly:
as §4

Series [18] relates to Ehrlich. In words: Antitumor activity against mouse EAC cells implanted in Swiss albino mouse assessed as reduction in tumor size at 5 mg/mouse, ip dosed once weekly starting 5 days after inoculation. Format: functional, organism-based. Put shortly: as §6

Active and inactive are the calls of the source. The calls are words filed in the database; no cut-off is given here.

The IC50 is the concentration that inhibits the measured activity by half. For the molecule `O=S(=O)(Nc1ccc2cc[nH]c2c1)c1ccc(Br)cc1`, the IC50 was 40.1 µM in the series on T47D, 37.8 µM in the series with MCF7 and 22.7 nM at Estrogen receptor.

`CC/C(=C(\c1ccccc1)c1ccc(OCCN(C)C)cc1)c1ccccc1` [TAMOXIFEN]: the IC50 with T47D was 34.4 µM; in the series with MCF7, 42.4 µM.

As for `O=S(=O)(Nc1ccc2cc[nH]c2c1)c1ccc(F)cc1`, the result with Ehrlich [1], in the series with Ehrlich [4], in the series on Ehrlich [10] and in the series on Ehrlich [13] was Active. Also, the Activity in the series on Mus musculus [2] is 25.35%; in series [5] it was “Non-Toxic”; in [6], “Non-Toxic”; in the series on Mus musculus [7], 37.65%; in [8], “Non-Toxic”; in the series on Mus musculus [9], 58.24%. Besides, the Activity result in series [11] is listed as “Non-Toxic”; with Mus musculus [12], 50%. For the same molecule, the IC50 in the series with T47D is 33 µM; in the series on MCF7 it was 30.9 µM; on Estrogen receptor it was 3.31 nM. In addition, the outcome with Ehrlich [3] was inactive.

In the case of `O=C(Nc1ccc2cc[nH]c2c1)c1ccc(F)cc1`, the figures for the IC50 in the series on T47D, with MCF7 and against Estrogen receptor were 35.1 µM, 45.9 µM and 69.5 nM, respectively.

`O=S(=O)(Nc1ccc2cc[nH]c2c1)c1ccc(Cl)cc1`: the results for the IC50 in the series on T47D, in the series on MCF7 and against Estrogen receptor were 46.2 µM, 54 µM and 44.4 nM, respectively.

With `O=C(Nc1ccc2cc[nH]c2c1)c1ccc(Br)cc1`, the IC50 amounted to 63.7 µM in the series with T47D, 38.1 µM in the series on MCF7 and 4.71 nM at Estrogen receptor.

As for `Cc1ccc(S(=O)(=O)Nc2ccc3cc[nH]c3c2)cc1`, the IC50 stood at 57.1 µM in the series on T47D, 37.2 µM with MCF7 and 205 nM against Estrogen receptor.

Regarding `N#Cc1ccc(C(=O)Nc2ccc3cc[nH]c3c2)cc1`, the IC50 came to 35.8 µM in the series on T47D, 33.6 µM in the series on MCF7 and 2.4 nM against Estrogen receptor.

`O=C(Nc1ccc2cc[nH]c2c1)c1ccc(C(F)(F)F)cc1`: the results for the IC50 with T47D, with MCF7 and against Estrogen receptor were 51.3 µM, 63.4 µM and 8.15 nM, respectively.

Turning to `O=C(Nc1ccc2cc[nH]c2c1)c1cccc(C(F)(F)F)c1`, the Activity with Mus musculus [2] is reported as 22.54%; in series [5], “Non-Toxic”; in series [6] it was “Non-Toxic”; in the series with Mus musculus [7], 35.3%; in series [8], “Non-Toxic”; in the series on Mus musculus [9] it was 64.71%. For the same molecule, the Activity entry in series [11] is listed as “Non-Toxic”; in the series on Mus musculus [12], 57.75%. In addition, the IC50 in the series with T47D stood at 28.2 µM; in the series on MCF7, 30.6 µM; against Estrogen receptor, 1.76 nM. The outcome with Ehrlich [14], in the series on Ehrlich [15], in the series with Ehrlich [10], in the series with Ehrlich [16] and in the series with Ehrlich [17] was Active.

For the molecule `COc1ccc(S(=O)(=O)Nc2ccc3cc[nH]c3c2)cc1`, the IC50 in the series with T47D worked out at 45 µM; in the series on MCF7, 57.2 µM; at Estrogen receptor it was 7.53 nM.

As for `C[C@]12CC[C@@H]3c4ccc(O)cc4C[C@@H](CCCCCCCCC[S+]([O-])CCCC(F)(F)C(F)(F)F)[C@H]3[C@@H]1CC[C@@H]2O` (some centres undefined), in the series with Ehrlich [18], the outcome was Active.
